# INS-1E rescue = preserves ATP levels in cytokine-treated INS-1E cells. protection from cytokine-induced ATP loss, % at 10 µM. AID 488910. INS-1E cytokine-induced death, ATP luminescence, 48 h; normalised: neutral wells 0, positive control 100. hit rate 0.1% among 20,000;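 active = mean replicate protection from cytokine-induced ATP loss at least 50% and at least 75% of replicates each reaching 50%; inconclusive = meets only one of the two criteria, mean or replicate share; inactive = fails both the mean and replicate share criteria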
#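 Assay system: INS-1E rat cells / Quantity: 8000 cells per well / Medium: RPMI without phenol red, 5% FBS / Probe or stimulus: three-cytokine cocktail (IFN-γ, TNF-α, IL-1β) / Dosing: one compound concentration, pin transfer / Timing: 48 h co-treatment, 10 min post-lysis read / Technique: CellTiter-Glo luminescence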
# A1 apoptosis 2 = compounds inhibiting A1, read as caspase activation; MEF A1-2A-BIM cells, caspase-Glo luminescence, 3 h; percent of clofoctol response, DMSO zero; AID 2465; 24,000 tested, under 10 active; caspase activation, % (concentration not given with the values); in the data active = caspase activation above about 5.9%; inconclusive = no clear call, values can overlap the other calls; inactive = below about 2.2%
#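 Material: A1-2A-BIM-expressing MEF cells. Buffer or medium: RPMI-1640 plus 10% FBS. Incubation: cells settled overnight, compound exposure 3 h at 37 °C, 5% CO2. Signal: Caspase-Glo 3/7 luminescence, 1 h at room temperature.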
# T cruzi intra = inhibitors of intracellular Trypanosoma cruzi. intracellular Trypanosoma cruzi in host cells, plate reader. activity score (inhibition), % at 5.01 µM. AID 651903. hit rate 4.9% among 22,000; in the data active = activity score above about 55%; inconclusive = no clear call, values can overlap the other calls;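 note: parasites and compound incubated about four days before reading; 0% = median of neutral control wells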
# Numbers without * were called inactive; ? = inconclusive; nt = not tested or not shown. Many of the other results were omitted from the sample, so hits are more common in it than they were.
SMILES,INS-1E rescue,A1 apoptosis 2,T cruzi intra
COc1cc2c(cc1O)C(c1cccs1)N(C)CC2 (stereo not given),nt,0,nt
COc1cccc(-c2cnc3c(c2)C(=O)N([C@H](C)CO)C[C@H](C)[C@H](CN(C)S(C)(=O)=O)O3)c1,nt,1,4
C[C@H](CO)N1C[C@H](C)[C@H](CN(C)S(C)(=O)=O)Oc2ncc(C#Cc3ccc(C(F)(F)F)cc3)cc2C1=O,nt,0,17
COc1ccc(S(=O)(=O)N(C)C[C@@H]2Oc3ccc(NS(=O)(=O)c4ccc(C)cc4)cc3CC(=O)N([C@@H](C)CO)C[C@@H]2C)cc1,9,nt,-4
C[C@H]1CN([C@@H](C)CO)C(=O)Cc2cc(NC(=O)Cc3ccccc3)ccc2O[C@H]1CN(C)Cc1ccc(C(F)(F)F)cc1,13,-1,69*
O=C(CCCCCC(=O)Nc1ccccc1O)N/N=C/c1cc(O)ccc1[N+](=O)[O-],nt,1,nt
O=C(CCCCCCC(=O)Nc1ccccc1O)N/N=C/c1nccs1,7,-1,3
O=C(NO)c1cccc(C(=O)N/N=C/c2ccc(O)cc2Br)c1,-6,-4,-2
C[C@H]1CN([C@@H](C)CO)C(=O)Cc2cc(NC(=O)Cc3cn(C)c4ccccc34)ccc2O[C@H]1CN(C)Cc1ccc(Cl)c(Cl)c1,-1,0,60*
C[C@@H]1CN([C@@H](C)CO)C(=O)Cc2cc(NS(=O)(=O)c3ccccc3)ccc2O[C@@H]1CN(C)S(=O)(=O)c1ccc(Cl)cc1,-6,0,67*
C[C@H](CO)N1C[C@H](C)[C@H](CN(C)C(=O)NC2CCCCC2)Oc2ncc(-c3cccc(C(F)(F)F)c3)cc2C1=O,nt,7.1*,?
C[C@H]1CN([C@@H](C)CO)C(=O)c2cccc(NC(=O)c3nc4ccccc4s3)c2O[C@@H]1CN(C)Cc1ccc(-c2ccccc2)cc1,-18,-1,73*
O=C(CCCCCCC(=O)Nc1ccccc1O)N/N=C/C=C/c1ccccc1,6,1,-20
C[C@H]1CN([C@@H](C)CO)C(=O)Cc2cc(NC(=O)Nc3ccccc3)ccc2O[C@@H]1CN(C)Cc1ccc(Oc2ccccc2)cc1,-26,nt,49
C[C@H]1CN([C@@H](C)CO)C(=O)Cc2cc(NC(=O)Nc3ccccc3)ccc2O[C@H]1CN(C)Cc1ccc(C(F)(F)F)cc1,-47,nt,67*
C[C@@H]1CCCCO[C@@H](CN(C)Cc2ccc(Cl)c(Cl)c2)[C@@H](C)CN([C@H](C)CO)C(=O)c2cc(NS(=O)(=O)c3ccccc3)ccc2O1,-69,nt,66*
O=C(CCCCC(=O)N/N=C/c1cccc(Br)c1)NO,nt,-1,nt
C[C@H]1CCCCO[C@H](CN(C)Cc2ccc(C(F)(F)F)cc2)[C@@H](C)CN([C@@H](C)CO)C(=O)c2cc(NC(=O)Nc3ccc(C(F)(F)F)cc3)ccc2O1,nt,0,nt
C[C@@H]1CN([C@@H](C)CO)C(=O)c2cccc(NC(=O)Nc3ccc(C(F)(F)F)cc3)c2O[C@H]1CN(C)Cc1ccc2c(c1)OCO2,-60,nt,90*
C[C@H](CO)N1C[C@H](C)[C@H](CN(C)Cc2ccc(C(=O)Nc3ccccc3N)cc2)Oc2ccc(NC(=O)C3CC3)cc2CC1=O,32,nt,63*
O=C(O)CCCCCCC(=O)N/N=C/c1ccc(-c2cccc(Cl)c2)o1,22,nt,4
COc1ccc(S(=O)(=O)Nc2ccc3c(c2)CC(=O)N([C@@H](C)CO)C[C@@H](C)[C@@H](CN(C)Cc2ccc(Cl)c(Cl)c2)O3)cc1,-39,nt,63*
C[C@@H]1CN([C@H](C)CO)C(=O)c2cccc(NC(=O)CCCCCC(=O)Nc3ccccc3N)c2O[C@@H]1CN(C)CC1CC1,-9,0,-19
C[C@H](CO)N1C[C@H](C)[C@H](CN(C)Cc2ccc(C(=O)Nc3ccccc3N)cc2)Oc2c(NC(=O)c3ccncc3)cccc2C1=O,-4,2,-27
C[C@H](CO)N1C[C@H](C)[C@@H](CN(C)Cc2ccc(C(=O)Nc3ccccc3N)cc2)Oc2ccc(NC(=O)Nc3ccccc3)cc2CC1=O,nt,-1,nt
SMILES,INS-1E rescue,A1 apoptosis 2,T cruzi intra
COc1ccc(CN(C)C[C@@H]2Oc3ccc(NS(=O)(=O)c4ccc(C)cc4)cc3CC(=O)N([C@H](C)CO)C[C@H]2C)cc1,8,nt,68*
O=C(CCCCC(=O)N/N=C/c1ccc(Br)cc1)NO,nt,0,nt
CCOc1cccc(/C=N/NC(=O)c2ccccc2O)c1OCC,-12,-1,-19
C=CCNC(=O)[C@H]1[C@@H]2C(=O)O[C@@H](c3ccccc3)[C@@H](c3ccccc3)N2[C@@H](c2ccc(O)cc2)[C@]12C(=O)Nc1ccc(C#CC3(O)CCCCCC3)cc12,nt,-1,nt
C[C@@H]1CN([C@@H](C)CO)C(=O)c2cccc(NC(=O)c3nc4ccccc4s3)c2O[C@@H]1CN(C)C(=O)Nc1ccc2c(c1)OCO2,-14,-1,10
NC(=O)NCC#Cc1ccc2c(c1)[C@]1(C(=O)N2)[C@H](c2ccc(OCCO)cc2)N2[C@H](c3ccccc3)[C@H](c3ccccc3)OC(=O)[C@H]2[C@@H]1C(=O)Nc1nc2ccccc2s1,nt,-1,nt
C[C@@H]1CN([C@H](C)CO)C(=O)c2cccc(NC(=O)Nc3ccccc3)c2O[C@H]1CN(C)Cc1ccc(C(=O)Nc2ccccc2N)cc1,4,2,76*
Cc1ccc(/C=N/NC(=O)CCCCCC(=O)O)o1,-3,0,-15
O=C(CCCCCCC(=O)Nc1ccccc1O)N/N=C/c1ccc(S(=O)(=O)O)o1,4,1,-6
C[C@H]1CN([C@@H](C)CO)C(=O)c2cccc(N(C)C)c2O[C@H]1CN(C)Cc1ccc(C(=O)Nc2ccccc2N)cc1,2,0,59*
O=C(CCCCCCC(=O)N/N=C/c1ccccc1)NO,nt,0,nt
C[C@@H]1CCCCO[C@@H](CN(C)C(=O)Nc2ccc(C(F)(F)F)cc2)[C@@H](C)CN([C@H](C)CO)C(=O)c2cc(NC(=O)CCC(F)(F)F)ccc2O1,5,nt,13
CC1=C(C/C=N/NC(=O)c2cccc(C(=O)NO)c2)C(C)(C)CCC1,-5,-1,5
C[C@@H]1CN([C@H](C)CO)C(=O)Cc2cc(NC(=O)CCC(F)(F)F)ccc2O[C@@H]1CN(C)Cc1ccc(Oc2ccccc2)cc1,-72,1,63*
COc1ccc(CN(C)C[C@H]2Oc3ccc(NC(=O)Cc4cn(C)c5ccccc45)cc3CC(=O)N([C@@H](C)CO)C[C@@H]2C)cc1,-2,0,61*
C[C@H](CO)N1C[C@H](C)[C@H](CN(C)Cc2ccccc2)Oc2c(NC(=O)c3nc4ccccc4s3)cccc2C1=O,-26,1,49
